Results reported in PubChem BioAssay AID822 (SRMLSC, 2007).
Calls of active or inactive are those of the source.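 How the source made its calls: active means half-maximal effective dose for blocking growth of human endothelial cells at most 100 µM; inactive means the rest.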

Experiment: HUVEC proliferation inhibition, dose response, cell-based, ATP luminescence (AID 822);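 further: cells exposed to compound for 72 h before the ATP read; 100% = median luminescence of untreated cell-only control wells on each plate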
Conditions: HUVEC proliferation, viability ATP luminescence; at 20 µM (top of the series)
Procedure, shortened: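 Material: HUVEC. Input: 1250 cells per well. Medium: endothelial basal medium (EBM) with 2% fetal bovine serum, collagen-coated wells. Compound: 0.039–20 µM, 0.2% DMSO. Times: compound treatment 72 h, 37 °C. Technique: CellTiter-Glo ATP luminescence. Read-out basis: % viability and fitted EC50. Format: collagen-coated multiwell plates.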

COc1ccc(OC)c(S(=O)(=O)N(C)CC(=O)N2CCN(c3ccc(F)cc3)CC2)c1
viability: 100% (inactive)

COc1ccccc1N1CCN(C(=O)c2ccc(Br)s2)CC1
viability: 97.5% (inactive)

COc1ccc2[nH]cc(C(=O)CN3CCN(C(=O)c4ccco4)CC3)c2c1
viability: 101% (inactive)

CC(C)(C)c1ccc(-c2nnc(SCC(=O)O)n2N)cc1
viability: 106% (inactive)

Cc1cc(C(=O)OC(C)C(=O)Nc2cccc(S(=O)(=O)N3CCOCC3)c2)c(C)o1 (stereo not given)
viability: 101% (inactive)

N#CCC(=O)Nc1ncn(Cc2ccccc2Cl)n1
viability: 95.8% (inactive)

Cc1nc2ccccc2n1CCc1nc2c3ccccc3nc(SCC(=O)NCc3ccco3)n2n1
viability: 86.4% (inactive)

O=C1CC(Sc2nnc(-c3ccccc3O)o2)C(=O)N1c1ccccc1 (stereo not given)
viability: 93% (inactive)

CCn1c(Cc2ccc(OC)cc2)nnc1SCC(=O)Nc1cccc(C(=O)OC)c1
viability: 81.8% (inactive)

COc1ccc(OC)c(C(=O)CSc2nnc(-c3ccc(OC)c(OC)c3)o2)c1
viability: 86.2% (inactive)

C/C(=N\O)C(=O)C(CN1CCCCC1)CN1CCCCC1
viability: 81% (inactive)

Cc1ccc(NC(=O)c2c(O)c3ccccc3n(C)c2=O)nc1
viability: 101% (inactive)

O=C(COc1nc2ccccc2nc1N1CCOCC1)N1CCc2ccccc21
viability: 86.1% (inactive)

C=CCn1c(SCC(=O)NC(=O)NCc2ccco2)nc2sc(CC)cc2c1=O
viability: 86.9% (inactive)

O=C(Nc1nc(NC(=O)c2ccco2)n(-c2ccccc2)n1)c1ccccc1
viability: 84.5% (inactive)

CC1(C)Cc2ccccc2C(NNC(=O)c2ccccn2)=N1
viability: 93.7% (inactive)

CC1CCCC(NC(=O)C2CCN(S(=O)(=O)N3CCC4(CC3)OCCO4)CC2)C1C (stereo not given)
viability: 93.2% (inactive)

NC(=O)Cc1c[nH]c2cccc(O)c12
viability: 103% (inactive)

Cc1ccc(Cn2c(SCC(=O)Nc3cc(C)on3)nc3ccccc3c2=O)cc1
viability: 81.2% (inactive)

COc1ccc(NC(=O)CSc2nnc(CNC(=O)COc3ccc(Cl)cc3)o2)c(OC)c1
viability: 95.2% (inactive)

Nc1nc2ccccc2n1/N=C/c1ccc(-c2ccccc2)o1
viability: 90.9% (inactive)

O=C(Nc1cccnc1)c1ccc(Br)s1
viability: 90% (inactive)

Cc1ccc(Cn2c(=S)[nH]c3ccc(N4CCOCC4)cc3c2=O)o1
viability: 90.9% (inactive)

Cc1cc(Cl)ccc1OCCCC(N)=O
viability: 94% (inactive)

CC(C)OC(=O)NCCOC(=O)Nc1cccc(Cl)c1
viability: 89.1% (inactive)
